OX1R antag-1 = OX1R (HCRTR1) antagonists, primary screen, fluorescence, CHO/OX1R cells, Fluo-8 calcium, orexin A. AID 434989, 2010. Fluo-8 calcium fluorescence. 330,000 tested, 0.43% active. inhibition, % at 5 µM. Orexin/Hypocretin receptor type 1 (Homo sapiens), O43613;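 active = inhibition above its plate's threshold, mean inhibition of all tested compounds on the plate plus 3 SD, cut at about 37% in these data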
Target sequence (O43613 whole entry, looked up): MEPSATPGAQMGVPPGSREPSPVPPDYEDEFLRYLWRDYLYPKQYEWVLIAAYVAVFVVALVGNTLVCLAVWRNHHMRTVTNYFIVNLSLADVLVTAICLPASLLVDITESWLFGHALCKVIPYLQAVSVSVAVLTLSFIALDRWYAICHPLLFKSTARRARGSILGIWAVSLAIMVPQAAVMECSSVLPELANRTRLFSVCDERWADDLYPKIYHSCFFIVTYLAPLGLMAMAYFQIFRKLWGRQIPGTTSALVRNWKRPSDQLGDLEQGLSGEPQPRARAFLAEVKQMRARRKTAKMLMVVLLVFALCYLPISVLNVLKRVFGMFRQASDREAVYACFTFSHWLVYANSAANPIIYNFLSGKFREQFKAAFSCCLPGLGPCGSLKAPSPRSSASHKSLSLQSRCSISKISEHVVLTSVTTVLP
OX1R antag-2 = antagonists of human orexin 1 receptor (OX1R). inhibition, % at 6.6 µM. 330,000 tested, 1.8% active. Orexin/Hypocretin receptor type 1 (Homo sapiens), O43613. OX1R-expressing cells, FRET antagonist read-out; in the data active = inhibition mostly above about 38%, no sharp cut-off; inactive = mostly below about 40%
M1 ag parental = counter-screen for M1 agonists: effect in parental CHO-K1 cells; 360,000 tested, 0.48% active; AID 602248, 2012; Fluo-8 calcium fluorescence; scaled to maximal ATP response, vehicle zero; activation, % at 3 µM; in the data active = activation above about 15%;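 note: untransfected CHO-K1 host cells lacking M1 receptor as counterscreen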
CHO parental Ca = ATP-evoked calcium signal inhibitors, parental CHO, primary screen, counter-screen for OX1R antagonist project, cell-based, fluorescence, Fluo-8 calcium dye; parental CHO-K1, ATP-induced calcium, Fluo-8 fluorescence; inhibition, % at 5.6 µM; 330,000 tested, 0.63% active; AID 463079, 2010;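 active = inhibition above that plate's mean sample inhibition plus 3 SD, cut at about 26% in these data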
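material = parental CHO cells | also added = ATP as calcium-mobilizing challenge | dosing = single point at 5.6 µM | detection = intracellular calcium via Fluo-8 no-wash fluorescent dye | read-out = % inhibition | benchmarks = low control ATP plus DMSO, high control DMSO only | repeats = one well per compound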
M1 PAM parental = nonselective calcium activators in parental CHO-K1 cells, primary screen, counter-screen for M1 PAM project, cell-based, Fluo-8 calcium fluorescence, full deck, 1536-well. activation, % at 3 µM. 360,000 tested, 0.02% active. ATP EC20; 0% at ATP EC20, 100% at ATP max. AID 602247, 2012;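 active = activation above the run cutoff, the mean activation of all test compounds plus 3 SD, cut at about 40% in these data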;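 note: peak over basal fluorescence ratio in a 140 s read after ATP addition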
CHO-K1 Ca antag = counter-screen for M1 antagonists: effect in parental CHO-K1 cells; ATP-induced calcium, Fluo-8 fluorescence; inhibition, % at 3 µM; 360,000 tested, 0.6% active;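 active = inhibition above a per-plate cutoff, the plate's mean sample inhibition plus 3 SD, cut at about 24% in these data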
Hits are given with their value; . = inactive; / = no result shown. The list is not random: actives were taken first. Their share in the collection is about 2.9%.

SMILES	OX1R antag-1	OX1R antag-2	M1 ag parental	CHO parental Ca	M1 PAM parental	CHO-K1 Ca antag
CCOC(=O)N1CCN(C(=O)c2ccc(OCC)c(OCC)c2)CC1	.	.	.	.	.	37.3
N#Cc1ccsc1NC(=O)c1cccc([N+](=O)[O-])c1	.	.	.	.	.	.
Cc1ccc(C(=O)Nc2ccc(C(=O)N3CCCCC3)cc2)o1	.	.	.	.	.	.
CCc1ccc(S(=O)(=O)NCc2csc(-c3cccnc3)n2)s1	.	64	.	.	.	.
COc1cccc(C(=O)Nc2ccccc2)c1	.	.	.	.	.	.
FC(F)(F)c1cnc(N2CCN(C(=S)NCc3ccccc3)CC2)c(Cl)c1	.	.	.	.	.	.
CC(CCc1ccccc1)NC(=O)CN1CCN(Cc2ccc(Cl)cc2)C1=O (stereo not drawn)	.	.	.	.	.	28.3
CCN1C(=O)[C@@H]2[C@@H](c3ccc(-c4ccc(Cl)c(Cl)c4)c(OC)c3)N3CCCC[C@@]3(C(=O)OC)[C@@H]2C1=O	.	.	.	.	.	.
N#C/C(=C(/O)COC(=O)c1ccccc1O)c1nc2ccccc2s1	.	53	.	.	.	.
CCn1c(CNC(=O)c2ccccc2Cl)cc2ccccc21	.	.	.	.	.	.
C[C@@H]1NC(=O)[C@H](CC(N)=O)NC(=O)c2cc([N+](=O)[O-])cc(I)c2OCC[C@@H](C(=O)NC(CC(=O)O)C(N)=O)NC1=O (stereo partly drawn)	.	.	/	.	/	/
CC(C)c1ccc(-n2c(-c3ccccc3)c[n+]3c2CCc2ccccc2-3)cc1	/	/	.	/	.	32
O=C1NC(c2ccccc2)C(C(=O)c2cccs2)C(O)(C(F)(F)F)N1 (stereo not drawn)	.	.	.	.	.	.
Cc1cccc(C)c1NC(=O)C(C)NCc1cccs1 (stereo not drawn)	/	/	.	/	.	.
O=S(=O)(Nc1ccc(-c2ccc3nncn3n2)cc1)c1cccs1	.	.	.	.	.	.
CC(C)(C)NC(=O)C(c1ccncc1)N(Cc1ccc(F)cc1)C(=O)c1ccc(-c2ccccc2)[nH]1 (stereo not drawn)	.	.	.	.	.	.
CCn1ccnc1CN1CCc2c([nH]c3ccccc23)C1C(C)(C)C (stereo not drawn)	.	.	23	.	.	.
CCC(=O)Nc1ccc(C(=O)COC(=O)Cc2ccsc2)cc1	.	.	.	.	.	.
O=C(CNC1CCCCC1)Nc1cccc([N+](=O)[O-])c1	.	.	.	.	.	.
Cc1c(OC(C)C(=O)NCc2cccnc2)ccc2c3c(c(=O)oc12)CCCC3 (stereo not drawn)	.	.	.	.	.	58
N=c1c(C(=O)NC2CCCC2)cc2c(=O)n3ccccc3nc2n1C1CCCC1	.	.	.	.	.	.
COc1ccc(-c2csc(NC(=O)C3CCN(c4ncnc5sc(C)c(C)c45)CC3)n2)cc1OC	45	76	.	75	.	.
COc1ccc(C)cc1N/C(N)=N/c1nc(C)cc(C)n1	.	.	.	.	.	.
N#CC1=C2SCCN2C(=O)C(C#N)C12CCCCC2 (stereo not drawn)	.	.	.	.	.	25
NC(=O)c1oc2ccccc2c1NC(=O)c1nc2ccccc2s1	.	.	.	.	.	.
SMILES	OX1R antag-1	OX1R antag-2	M1 ag parental	CHO parental Ca	M1 PAM parental	CHO-K1 Ca antag
COc1ccc(NC(=O)C(C)N2c3cccc4cccc(c34)S2(=O)=O)cc1OC (stereo not drawn)	.	.	.	41	.	.
CCCCOP(=O)(c1ccc(N(C)C)cc1)C(Nc1ccccc1)c1ccccc1 (stereo not drawn)	.	.	27	.	.	.
O=C(CSc1ccc(-c2ccccc2)nn1)N1CCOCC1	.	49	.	.	.	.
O=C(Cc1ccccc1)N1CCCC(c2nc(-c3ccc(S(=O)(=O)N4CCCC4)cc3)no2)C1 (stereo not drawn)	.	.	.	.	.	.
CC(C)(C)c1ccc(C(=O)N2CCC2(C)C(=O)Nc2cccc3ccccc23)cc1 (stereo not drawn)	/	/	.	/	.	.
N#CCc1c(C#N)c(N)nc(N2CCN(C=O)CC2)c1C#N	.	.	.	.	.	24
